Measurements published in ChEMBL document CHEMBL4118192, “BET bromodomain ligands: Probing the WPF shelf to improve BRD4 bromodomain affinity and metabolic stability” (Bioorg Med Chem, 2018).

Assays:
Type in all cases: functional
SNB-75 = test: Growth inhibition of human SNB75 cells at 10 uM after 48 hrs by sulforhodamine B assay relative to control; conditions: SNB-75, 48 h, read-out: GI
In short: (§1)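 NCI-60 human cancer cell line screen, single dose of 10 μM for 48 h. Cellular protein content read by sulforhodamine B staining; growth inhibition expressed relative to untreated control.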

COLO 205 [1] = test: Growth inhibition of human COLO205 cells after 48 hrs by sulforhodamine B assay; conditions: COLO 205, 48 h
In short: (§2)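 NCI-60 panel screen. Cells were exposed for 48 h at five concentrations between 10 nM and 100 μM. Cellular protein was read by sulforhodamine B staining, and GI50 and total growth inhibition (TGI) concentrations were derived.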

RPMI-8226 = test: Growth inhibition of human RPMI8226 cells at 10 uM after 48 hrs by sulforhodamine B assay relative to control; conditions: RPMI-8226, 48 h, read-out: GI
In short: (§3)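 NCI-60 human cancer cell line screen, single-dose pass: cells exposed to 10 μM for 48 h. Cellular protein content read out by sulforhodamine B staining, and growth inhibition expressed relative to untreated control.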

MDA-MB-435 = test: Growth inhibition of human MDA-MB-435 cells at 10 uM after 48 hrs by sulforhodamine B assay relative to control; conditions: MDA-MB-435, 48 h, read-out: GI; in short: as §3
786-0 = test: Growth inhibition of human 786-0 cells after 48 hrs by sulforhodamine B assay; conditions: 786-0, 48 h; in short: as §2
COLO 205 [2] = test: Growth inhibition of human COLO205 cells at 10 uM after 48 hrs by sulforhodamine B assay relative to control; conditions: COLO 205, 48 h, read-out: GI
In short: (§4)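 NCI-60 single-dose screen at 10 μM for 48 h. Percent growth inhibition was measured by sulforhodamine B staining of cellular protein.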

SF-268 = test: Growth inhibition of human SF268 cells after 48 hrs by sulforhodamine B assay; conditions: SF-268, 48 h
In short: (§5)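 NCI-60 panel follow-up: five concentrations from 10 nM to 100 μM, 48 h exposure. Growth read by sulforhodamine B protein staining. GI50 derived from the concentration-response, with the concentration for total growth inhibition (TGI) also recorded when below 100 μM.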

K562 = test: Growth inhibition of human K562 cells after 48 hrs by sulforhodamine B assay; conditions: K562, 48 h; in short: as §2
NCI-H23 = test: Growth inhibition of human NCI-H23 cells at 10 uM after 48 hrs by sulforhodamine B assay relative to control; conditions: NCI-H23, 48 h, read-out: GI; in short: as §3
LOX IMVI = test: Growth inhibition of human LOXIMVI cells at 10 uM after 48 hrs by sulforhodamine B assay relative to control; conditions: read-out: GI; in short: as §4
M14 = test: Growth inhibition of human M14 cells at 10 uM after 48 hrs by sulforhodamine B assay relative to control; conditions: M14, 48 h, read-out: GI; in short: as §4
MCF7 = test: Growth inhibition of human MCF7 cells after 48 hrs by SRB assay; conditions: MCF7, 48 h
In short: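 In-house assay. Cells were seeded into 96-well plates at a density for exponential growth and treated with a concentration range for 48 h. They were then fixed in 10% (w/v) TCA and stained with sulforhodamine B. The 50% growth-inhibitory concentration relative to control cells was calculated as the mean of three repeats ± standard deviation.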

BT-549 [3] = test: Growth inhibition of human BT549 cells after 48 hrs by sulforhodamine B assay; conditions: BT-549, 48 h; in short: as §2
SW-620 = test: Growth inhibition of human SW620 cells after 48 hrs by sulforhodamine B assay; conditions: SW-620, 48 h
In short: (§6)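 NCI-60 panel cells treated at five concentrations from 10 nM to 100 μM for 48 h. Read-out by sulforhodamine B protein stain. GI50 and total growth inhibition (TGI, if below 100 μM) taken from the concentration-response data.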

NCI-H322M = test: Growth inhibition of human NCI-H322M cells at 10 uM after 48 hrs by sulforhodamine B assay relative to control; conditions: read-out: GI; in short: as §3
CAKI-1 = test: Growth inhibition of human CAKI-1 cells after 48 hrs by sulforhodamine B assay; conditions: CAKI-1, 48 h; in short: as §2
NCI-H460 = test: Growth inhibition of human NCI-H460 cells after 48 hrs by sulforhodamine B assay; conditions: NCI-H460, 48 h; in short: as §5
SF-295 = test: Growth inhibition of human SF295 cells after 48 hrs by sulforhodamine B assay; conditions: SF-295, 48 h; in short: as §5
HCC 2998 = test: Growth inhibition of human HCC2998 cells at 10 uM after 48 hrs by sulforhodamine B assay relative to control; conditions: HCC 2998, 48 h, read-out: GI; in short: as §4
NCI-H226 [4] = test: Growth inhibition of human NCI-H226 cells at 10 uM after 48 hrs by sulforhodamine B assay relative to control; conditions: NCI-H226, 48 h, read-out: GI; in short: as §3
HL-60(TB) [5] = test: Growth inhibition of human HL-60(TB) cells at 10 uM after 48 hrs by sulforhodamine B assay relative to control; conditions: HL-60, 48 h, read-out: GI
In short: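 NCI-60 human cancer cell line screen, single dose of 10 μM for 48 h. Growth inhibition measured by sulforhodamine B assay of cellular protein content.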

OVCAR-4 = test: Growth inhibition of human OVCAR4 cells after 48 hrs by sulforhodamine B assay; conditions: OVCAR-4, 48 h; in short: as §5
UO-31 = test: Growth inhibition of human UO31 cells after 48 hrs by sulforhodamine B assay; conditions: UO-31, 48 h; in short: as §6
SR = test: Growth inhibition of human SR cells at 10 uM after 48 hrs by sulforhodamine B assay relative to control; conditions: read-out: GI; in short: as §1
HL-60(TB) [6] = test: Growth inhibition of human HL-60(TB) cells after 48 hrs by sulforhodamine B assay; conditions: HL-60, 48 h
In short: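 NCI-60 human cancer cell line screen, five concentrations from 10 nM to 100 μM. Growth measured by sulforhodamine B staining of cellular protein content. GI50 derived, with TGI where reached below 100 μM.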

CCRF-CEM = test: Growth inhibition of human CCRF-CEM cells at 10 uM after 48 hrs by sulforhodamine B assay relative to control; conditions: read-out: GI; in short: as §4
BT-549 [7] = test: Growth inhibition of human BT549 cells at 10 uM after 48 hrs by sulforhodamine B assay relative to control; conditions: BT-549, 48 h, read-out: GI; in short: as §4
NCI/ADR-RES = test: Growth inhibition of human NCI-ADR-RES cells after 48 hrs by sulforhodamine B assay; in short: as §5
SK-MEL-28 = test: Growth inhibition of human SK-MEL-28 cells at 10 uM after 48 hrs by sulforhodamine B assay relative to control; conditions: SK-MEL-28, 48 h, read-out: GI; in short: as §3
TK-10 = test: Growth inhibition of human TK10 cells at 10 uM after 48 hrs by sulforhodamine B assay relative to control; conditions: TK-10, 48 h, read-out: GI; in short: as §1
ACHN = test: Growth inhibition of human ACHN cells at 10 uM after 48 hrs by sulforhodamine B assay relative to control; conditions: read-out: GI; in short: as §4
NCI-H226 [8] = test: Growth inhibition of human NCI-H226 cells after 48 hrs by sulforhodamine B assay; conditions: NCI-H226, 48 h; in short: as §5

Row | Compound | inhibition of growth at 10 µM (SNB-75) | GI50 (COLO 205 [1]) | inhibition of growth at 10 µM (RPMI-8226) | inhibition of growth at 10 µM (MDA-MB-435) | GI50 (786-0) | inhibition of growth at 10 µM (COLO 205 [2]) | GI50 (SF-268) | GI50 (K562) | inhibition of growth at 10 µM (NCI-H23) | inhibition of growth at 10 µM (LOX IMVI) | inhibition of growth at 10 µM (M14) | GI50 (MCF7) | GI50 (BT-549 [3]) | GI50 (SW-620) | inhibition of growth at 10 µM (NCI-H322M) | GI50 (CAKI-1) | GI50 (NCI-H460) | GI50 (SF-295) | inhibition of growth at 10 µM (HCC 2998) | inhibition of growth at 10 µM (NCI-H226 [4]) | further results
1 | Cc1noc(C)c1-c1cc(O)cc(C(O)c2ccccc2)c1 (stereo not given) | 113% | 5.25 µM | 85.1% | 56.1% | 27.1 µM | 62.9% | 39.3 µM | 8.69 µM | 31.9% | 72.7% | 44% | 1.25 to 1.7 µM | 28.2 µM | 24.5 µM | 52.4% | 4.58 µM | 25.1 µM | 7.31 µM | 37.8% | 34.5% | inhibition of growth at 10 µM (HL-60(TB) [5]): 90%; GI50 (OVCAR-4): 6.35 µM; GI50 (UO-31): 4.58 µM; inhibition of growth at 10 µM (SR): 72.9%; GI50 (HL-60(TB) [6]): 2.17 µM; TGI (HL-60(TB) [6]): 22.7 µM; inhibition of growth at 10 µM (CCRF-CEM): 53.3%; inhibition of growth at 10 µM (BT-549 [7]): 35.3%; GI50 (NCI/ADR-RES): 6.32 µM; inhibition of growth at 10 µM (SK-MEL-28): 38.8%; inhibition of growth at 10 µM (TK-10): 87.4%; inhibition of growth at 10 µM (ACHN): 39.4%; GI50 (NCI-H226 [8]): 21.3 µM
2 | COc1ccccc1S(=O)(=O)Nc1ccc2c(c1)CN(C)C(=O)N2 | 82.5% | 3 µM | 95.7% | 65.8% | 12 µM | 61.6% | 28.8 µM | 4.6 µM | 43.3% | 70.9% | 52.2% | 1.5 µM | 14.8 µM | 12 µM | 57.1% | 3.6 µM | 9.3 µM | 13.5 µM | 35.6% | 37% | inhibition of growth at 10 µM (HL-60(TB) [5]): 78.1%; GI50 (OVCAR-4): 6.3 µM; GI50 (UO-31): 1.1 µM; inhibition of growth at 10 µM (SR): 64%; GI50 (HL-60(TB) [6]): 3.4 µM; inhibition of growth at 10 µM (CCRF-CEM): 51.1%; inhibition of growth at 10 µM (BT-549 [7]): -0.7%; GI50 (NCI/ADR-RES): 17.4 µM; inhibition of growth at 10 µM (SK-MEL-28): 51.1%; inhibition of growth at 10 µM (TK-10): 82.7%; inhibition of growth at 10 µM (ACHN): 65.3%; GI50 (NCI-H226 [8]): 14.1 µM
